According to ChEMBL document CHEMBL2016502, “Synthesis and fungicidal activity of tubulin polymerisation promoters. Part 2: pyridazines” (2012):
≈ marks a conversion by molar mass, not a printed value. Calls of active or inactive are those of the source. The rule behind the calls is not given here.

Columns and labels:
Alternaria solani = experiment: Antifungal activity against Alternaria solani infected in tomato plant assessed as leaf area with disease after 2 days relative to control; format: functional; conditions: 48 h
Summary of the method: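 Four-week-old tomato plants (cv. Roter Gnom) were sprayed in a chamber with formulated compound diluted in water. Plants were spray-inoculated with a spore suspension 2 days later and held in a greenhouse at 22/18 °C (day/night) and 95% rh.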

Zymoseptoria tritici = experiment: Antifungal activity against Mycosphaerella graminicola infected in wheat plant assessed as decrease in wheat leaf blotch relative to control; format: functional
Summary of the method: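 Wheat plants (cv. Riband, two weeks old) were treated in a spray chamber with formulated compound diluted in water and spray-inoculated with spores 1 day later. They were incubated for 1 day at 22/21 °C (day/night) and 95% rh, then kept in a greenhouse at 22/21 °C and 70% rh. Efficacy was scored 16–19 days after application, against diseased untreated checks.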

Botrytis cinerea = experiment: Antifungal activity against Botrytis cinerea infected tomato plant assessed as leaf area with disease after 2 days relative to control; format: functional; conditions: 48 h
Summary of the method: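 Tomato plants (cv. Roter Gnom, four weeks old) received a spray-chamber application of formulated compound in water. A spore suspension was sprayed on 2 days after treatment. Plants were incubated in a greenhouse at 20 °C and 95% rh. Diseased leaf area (%) was assessed 5–6 days after application, when untreated checks were adequately diseased.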

Tubulin (Sus scrofa) = Tubulin (Sus scrofa) (UniProt P02554+P02550); experiment: Induction of porcine tubulin polymerization at 0.24 to 20 ppm by spectrophotometric analysis; format: protein assay
Summary of the method: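 Compound was added at reaction start at 20, 2.2 and 0.24 ppm from a 0.2 mM DMSO solution. The reaction was started at 37 °C and followed by absorbance at 340 nm. Paclitaxel served as positive control and DMSO as negative control.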

Tubulin (Sus scrofa), sequence (P02550 whole entry, looked up): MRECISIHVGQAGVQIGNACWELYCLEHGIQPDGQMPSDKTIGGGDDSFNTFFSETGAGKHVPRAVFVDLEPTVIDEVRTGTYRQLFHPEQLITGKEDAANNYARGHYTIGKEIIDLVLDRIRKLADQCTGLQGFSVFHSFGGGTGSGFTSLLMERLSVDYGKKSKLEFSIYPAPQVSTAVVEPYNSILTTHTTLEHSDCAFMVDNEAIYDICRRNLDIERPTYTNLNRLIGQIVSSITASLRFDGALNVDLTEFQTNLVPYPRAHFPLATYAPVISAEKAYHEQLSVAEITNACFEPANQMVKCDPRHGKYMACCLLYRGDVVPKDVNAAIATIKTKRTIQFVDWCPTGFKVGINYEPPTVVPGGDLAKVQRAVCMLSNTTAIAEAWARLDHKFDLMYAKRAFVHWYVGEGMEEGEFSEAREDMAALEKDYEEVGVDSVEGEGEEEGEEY
Tubulin (Sus scrofa), sequence (P02554 whole entry, looked up): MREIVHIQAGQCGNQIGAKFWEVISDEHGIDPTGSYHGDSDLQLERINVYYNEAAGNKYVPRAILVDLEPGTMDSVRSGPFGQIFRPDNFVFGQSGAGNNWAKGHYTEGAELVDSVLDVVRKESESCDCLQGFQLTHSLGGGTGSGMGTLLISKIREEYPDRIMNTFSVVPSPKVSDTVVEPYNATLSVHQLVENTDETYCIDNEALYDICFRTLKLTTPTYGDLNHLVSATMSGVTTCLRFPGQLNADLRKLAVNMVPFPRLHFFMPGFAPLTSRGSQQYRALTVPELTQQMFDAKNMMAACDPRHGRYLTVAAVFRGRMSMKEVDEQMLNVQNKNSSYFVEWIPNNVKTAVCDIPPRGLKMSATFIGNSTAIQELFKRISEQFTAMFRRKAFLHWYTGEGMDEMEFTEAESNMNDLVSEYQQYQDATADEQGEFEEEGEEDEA

Structure (SMILES) | EC80 (Alternaria solani) [µg/mL] | EC80 (Zymoseptoria tritici) [µg/mL] | EC80 (Botrytis cinerea) [µg/mL] | Activity (Tubulin (Sus scrofa))
Cc1nnc(Cl)c(-c2c(F)cc(F)cc2F)c1Cc1ccccc1 | 56 (≈ 161 µM) | 50 (≈ 143 µM) | 77 (≈ 221 µM) | –
COc1nnc(Cl)c(-c2c(F)cc(F)cc2F)c1-c1ccc(Cl)cc1 | 92 (≈ 239 µM) | 14 (≈ 36.3 µM) | 58 (≈ 151 µM) | –
Cc1nnc(Cl)c(-c2c(F)cc(F)cc2F)c1-c1ccc(Cl)cc1 | 2 (≈ 5.42 µM) | 2 (≈ 5.42 µM) | 6 (≈ 16.3 µM) | –
COc1cc(F)c(-c2c(Cl)nnc(C)c2-c2ccc(Cl)nc2)c(F)c1 | 1 (≈ 2.62 µM) | 3 (≈ 7.85 µM) | 1 (≈ 2.62 µM) | –
COc1cc(F)c(-c2c(Cl)nnc(C)c2-c2ccc(Cl)nc2)cc1F | 19 (≈ 49.7 µM) | 46 (≈ 120 µM) | 23 (≈ 60.2 µM) | –
Cc1nnc(Cl)c(-c2c(F)cc(F)cc2F)c1-c1ccc(Cl)nc1 | 2 (≈ 5.4 µM) | 1 (≈ 2.7 µM) | 1 (≈ 2.7 µM) | –
C#Cc1ccc(-c2c(C)nnc(Cl)c2-c2c(F)cc(F)cc2F)cc1 | 1 (≈ 2.79 µM) | 1 (≈ 2.79 µM) | 3 (≈ 8.36 µM) | –
CN(C)c1nnc(Cl)c(-c2c(F)cc(F)cc2F)c1-c1ccc(Cl)cc1 | 16 (≈ 40.2 µM) | 6 (≈ 15.1 µM) | 40 (≈ 100 µM) | –
Cc1nnc(C)c(-c2c(F)cc(F)cc2F)c1-c1ccc(Cl)cc1 | 18 (≈ 51.6 µM) | 14 (≈ 40.1 µM) | 4 (≈ 11.5 µM) | –
Fc1cc(F)c(-c2c(Cl)nnc(Cl)c2-c2ccc(Cl)cc2)c(F)c1 | 134 (≈ 344 µM) | 96 (≈ 246 µM) | 127 (≈ 326 µM) | –
Cc1nnc(Cl)c(-c2c(F)cccc2F)c1-c1ccc(Cl)nc1 | 54 (≈ 153 µM) | 60 (≈ 170 µM) | 78 (≈ 221 µM) | –
Cc1nnc(Cl)c(-c2ncc(Cl)cc2Cl)c1-c1ccc(Cl)nc1 | 33 (≈ 85.5 µM) | 9 (≈ 23.3 µM) | 15 (≈ 38.9 µM) | –
Cc1nnc(Cl)c(-c2c(F)cc(F)cc2F)c1-c1ccc2ccccc2n1 | 4 (≈ 10.4 µM) | 5 (≈ 13 µM) | 1 (≈ 2.59 µM) | –
CC(=O)O[C@H]1C(=O)[C@@]2(C)[C@H]([C@H](OC(=O)c3ccccc3)[C@]3(O)C[C@H](OC(=O)[C@H](O)[C@@H](NC(=O)c4ccccc4)c4ccccc4)C(C)=C1C3(C)C)[C@]1(OC(C)=O)CO[C@@H]1C[C@@H]2O | – | – | – | Active
Cc1nnc(O)c(-c2c(F)cc(F)cc2F)c1-c1ccc(Cl)cc1 | > 200 | > 200 | > 200 | –
CSc1nnc(Cl)c(-c2c(F)cc(F)cc2F)c1-c1ccc(Cl)cc1 | 42 (≈ 105 µM) | 90 (≈ 224 µM) | 124 (≈ 309 µM) | –
COc1nnc(C)c(-c2ccc(Cl)cc2)c1-c1c(F)cc(F)cc1F | 57 (≈ 156 µM) | 53 (≈ 145 µM) | 97 (≈ 266 µM) | –
Cc1nnc(F)c(-c2c(F)cc(F)cc2F)c1-c1ccc(Cl)cc1 | 17 (≈ 48.2 µM) | 191 (≈ 542 µM) | 8 (≈ 22.7 µM) | –
Cc1nnc(Cl)c(-c2c(F)cc(F)cc2F)c1-c1ccc(Cl)s1 | 49 (≈ 131 µM) | 41 (≈ 109 µM) | 25 (≈ 66.6 µM) | Active
COc1cc(F)cc(F)c1-c1c(Cl)nnc(C)c1-c1ccc(Cl)nc1 | 17 (≈ 44.5 µM) | 95 (≈ 249 µM) | > 200 | –
